The chains are these.
B1: tRNA (parent)
chain: GUUCCGUUGGCGUAAUGGUAACGCGUCUCCCUCCUAAGGAGAAGACUGCGGGUUCGAGUCCCGUACGGAACG

Here are results for 167 variants from the RNAGym collection of RNA variant scans (doi:10.1126/science.aae0568).

Variants at the floor of the assay were thinned out.

This series covers variants of B1. As to the kind of experiment: yeast fitness relative to wild type (ratio to wild type); higher = fitter; tRNA-Arg(CCU), competitive growth, 37 C, YPD. The procedure, abridged:
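Changes in genotype frequencies gave Darwinian fitness relative to wild type. Frequencies were read by 100-nucleotide paired-end sequencing of gene amplicons before and after pooled Saccharomyces cerevisiae strains, carrying tRNA-Arg(CCU) gene variants at the native locus, were competed in YPD at 37°C for 24 hours in six replicates. A genotype was kept only with ≥ 100 starting reads, and estimates < 0.5 were set to 0.5.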
On to U13A A14C C22A G48C A69U, for which the yeast fitness was at most 0.5.

Take U13A C34G A45C A57C: the yeast fitness is at most 0.5.

As to U13A C31U C49U C66A G67A, the yeast fitness was at most 0.5.

As for G12C G48C A70U, the yeast fitness amounted to 0.539.

On to G12C C29G C46G G51A G52A, for which the yeast fitness was at most 0.5.

As to U13A A43C A57C A70U, the yeast fitness is 0.551.

On to G12C U28A G50A, for which the yeast fitness turned out to be 0.606.

As to G12C C30U C33G U47G, the yeast fitness is at most 0.5.

As for U13C A40U C62A, the yeast fitness came out at 0.557.

U13C A14G C24G G52A C55G A69U: the yeast fitness is at most 0.5.

On to G12C C31U G50A, for which the yeast fitness was 0.677.

Consider U13A A15G C22G C24U G44A U53G, for which the yeast fitness is at most 0.5.

In the case of U13A C24A C30A, the yeast fitness was 0.605.

Consider G12C C62U A69U, for which the yeast fitness was 0.651.

Consider U13A A20U A37C, for which the yeast fitness turned out to be 0.557.

U13A C55U A69C: the yeast fitness stood at 0.599.

With U13A C22G U59G A65U, the yeast fitness was at most 0.5.

For the variant U13C A57U, the yeast fitness amounted to 0.753.

Turning to U13A U16A U54A A65G, the yeast fitness is at most 0.5.

In the case of U13A A45U, the yeast fitness came out at 1.

Regarding U13A C46G G63C C66A, the yeast fitness was at most 0.5.

In the case of U13A G23C C27G U53C, the yeast fitness is at most 0.5.

Take U13A G68U: the yeast fitness is 0.824.

Turning to U13A A37U U53G, the yeast fitness is 0.536.

Turning to U13C A14U U32C, the yeast fitness was 0.53.

On to U13A A14C C22A U54C, for which the yeast fitness is at most 0.5.

For the variant U13A G23C C27G U53C C61A G68A, the yeast fitness is 0.584.

As to U13A C22G G25C C27U C30G, the yeast fitness was at most 0.5.

G12C U47A G52C: the yeast fitness was at most 0.5.

Take G12C U28C C30U C66A: the yeast fitness was at most 0.5.

Consider U13C A21C C55U A69C, for which the yeast fitness is at most 0.5.

For U13C A20C A21C C46G, the yeast fitness is at most 0.5.

U13A A42U A70G: the yeast fitness amounted to 0.745.

Take G12C G23C G50A C55A: the yeast fitness was at most 0.5.

As to U13A G38C G58C, the yeast fitness is 0.798.

Consider U13A A14U C24G U28G C31U C66U, for which the yeast fitness is at most 0.5.

Take U13C A43U: the yeast fitness came to 1.04.

U13C A43C: the yeast fitness came to 1.28.

For the variant G12C U16C C31G, the yeast fitness is at most 0.5.

As to U13A A21C, the yeast fitness came out at 0.65.

As for U13A U28A G63A G67A, the yeast fitness was at most 0.5.

With U13A C49U, the yeast fitness is 1.02.

As for U13A C49A, the yeast fitness was 0.654.

For the variant U13A G41A G67A, the yeast fitness was 0.546.

For U13A C55A, the yeast fitness is 0.648.

U13A A45G A65C: the yeast fitness amounted to 0.656.

For the variant G12C G41C C46U, the yeast fitness came to 0.596.

As for U13A C62U, the yeast fitness was found to be 1.05.

For U13A C24U U35A A43C G50C, the yeast fitness was at most 0.5.

As to G12C U26C A37G, the yeast fitness is at most 0.5.

As for U13C A14C U16C U64C A65C, the yeast fitness is at most 0.5.

For U13C A15U C46A C66U, the yeast fitness is at most 0.5.

For U13C A45C G56A, the yeast fitness is 0.743.

For G12C C30U C66A, the yeast fitness is at most 0.5.

Take U13A C34U A36G: the yeast fitness was at most 0.5.

In the case of G12C U28A C66U G68A, the yeast fitness was at most 0.5.

On to G12C U47C, for which the yeast fitness was found to be 0.958.

Consider U13A U32C A65C, for which the yeast fitness was 0.539.

For the variant G12C C33A A42G, the yeast fitness worked out at 0.733.

As to U13A A42U C66U, the yeast fitness is 0.704.

For the variant G12C U13A A20C A21G U26G, the yeast fitness was at most 0.5.

On to G12C U32G C49G C55A, for which the yeast fitness is at most 0.5.

As for G12C G41C C66U, the yeast fitness amounted to 0.551.

In the case of U13A C22U A37G, the yeast fitness came to 0.533.

In the case of U13A A20G A21U A40U, the yeast fitness was at most 0.5.

In the case of U13A A15C C46U, the yeast fitness worked out at 0.612.

On to U13A A43G A45G G50C C60A A69C, for which the yeast fitness was 0.534.

As for U13A A43U G50A U54G G68C, the yeast fitness was at most 0.5.

In the case of G12C U13A G38A, the yeast fitness came to 0.576.

For U13A C62G A69G, the yeast fitness stood at 0.571.

For G12C C55U, the yeast fitness came out at 0.734.

Turning to U13C A37C U53C, the yeast fitness is 0.599.

For the variant G12C C29G G51A G68C, the yeast fitness was at most 0.5.

Regarding G12C G25C A69U, the yeast fitness was at most 0.5.

U13C A20C A40G: the yeast fitness is at most 0.5.

Regarding U13A C24G U28A C30U C31G G41C G56A A57C, the yeast fitness is at most 0.5.

As for G12C C33G G44C U54A, the yeast fitness is at most 0.5.

Regarding G12C C34A G58C A65C A69C, the yeast fitness is at most 0.5.

U13A C27A A36C A42U U64G: the yeast fitness was at most 0.5.

Take U13A C46U U64C A69U: the yeast fitness is at most 0.5.

On to U13A C24A A45U G50A G56A, for which the yeast fitness is at most 0.5.

For the variant G12C C31U A57U, the yeast fitness stood at 0.603.

U13C A37G C49G C55U G56C G68A: the yeast fitness is at most 0.5.

On to G12C C49U G52C A57C A65C, for which the yeast fitness was 0.53.

G12C U54A: the yeast fitness came to 0.701.

In the case of G12C U54C, the yeast fitness turned out to be 0.702.

With G12C C34U G44A G51C, the yeast fitness is at most 0.5.

In the case of U13A A40C A69G, the yeast fitness amounted to 0.629.

On to G12C U19A, for which the yeast fitness came to 0.742.

U13A C22A A36U: the yeast fitness is at most 0.5.

On to U13C A36C A43C C60A, for which the yeast fitness stood at 0.566.

Regarding U13C A20G A37U C61A, the yeast fitness is at most 0.5.

As to U13A C61A A65G, the yeast fitness turned out to be 0.544.

Take U13A G48C C55G: the yeast fitness came out at 0.554.

As to G12C G17C C22A A42C, the yeast fitness is at most 0.5.

With U13A A36G G56A, the yeast fitness was found to be 0.679.

As to G12C C46U C49G, the yeast fitness is 0.622.

Consider U13A A14C U19C U32A G63C, for which the yeast fitness was 0.64.

Regarding U13A C27G A43C A45U U64C, the yeast fitness was 0.582.

For U13A G23C U32G G58C C61A A65U, the yeast fitness was at most 0.5.

On to U13A C31G, for which the yeast fitness was determined as 1.05.

With U13A A36G A43U G51A, the yeast fitness is at most 0.5.

For U13A C27G C34G G48C, the yeast fitness is at most 0.5.

For G12C G67A, the yeast fitness amounted to 0.771.

For G12C G67C, the yeast fitness was determined as 0.825.

As to U13A G56A, the yeast fitness was found to be 0.927.

Regarding U13A G41A G68C, the yeast fitness is 0.504.

U13A G63A: the yeast fitness was determined as 0.853.

Consider U13A C27U A69U, for which the yeast fitness turned out to be 0.864.

U13A U32A A37U: the yeast fitness was at most 0.5.

G12C C34U G44A G52A C55U: the yeast fitness is at most 0.5.

For U13A C24U C55G, the yeast fitness is 0.537.

As for U13A C31A G44A A57G, the yeast fitness was at most 0.5.

Take G12C G18C U54C: the yeast fitness was at most 0.5.

For the variant U13C A14U C31G G50A A65C, the yeast fitness was determined as 0.531.

Turning to G12C C30G A37U G41A G58C, the yeast fitness amounted to 0.581.

For U13A A20C, the yeast fitness is 0.715.

Take U13A A20G: the yeast fitness worked out at 0.888.

As for U13A A36G, the yeast fitness turned out to be 1.02.

For U13A U35C C46U C55G, the yeast fitness was at most 0.5.

Consider U13A G67C, for which the yeast fitness worked out at 0.945.

Turning to U13C A14G, the yeast fitness was found to be 0.704.

As for U13A C61G G68C, the yeast fitness is at most 0.5.

Consider G12C U19A C27G A65C G68A, for which the yeast fitness was at most 0.5.

Take G12C U13A U16G C24G A69U: the yeast fitness was at most 0.5.

Consider G12C C33G G44C A69C, for which the yeast fitness is at most 0.5.

For U13C A20G C31U, the yeast fitness was 0.777.

Consider U13A U28C C55U, for which the yeast fitness was 0.741.

On to U13A C29G A43G G67A, for which the yeast fitness was at most 0.5.

For G12C G38A A40G A42C, the yeast fitness was at most 0.5.

As for U13A A15G C27U A57G, the yeast fitness was at most 0.5.

Regarding U13A U53A C61U, the yeast fitness was at most 0.5.

In the case of U13A G50C, the yeast fitness came out at 0.653.

G12C C34U C49U A57G: the yeast fitness is at most 0.5.

U13C A15U G23A C33A A42G G56A: the yeast fitness was at most 0.5.

Take G12C U59C A69C: the yeast fitness was 0.665.

As for U13A C27A A36G A42C, the yeast fitness was at most 0.5.

Take G12C U13C A20C C24G G39C: the yeast fitness was at most 0.5.

With U13A C30U G39C C55G, the yeast fitness was determined as 0.545.

G12C U13C A40U G58C: the yeast fitness is at most 0.5.

For G12C C31G A65C, the yeast fitness is at most 0.5.

As for U13C A36U C62U G63C A70C, the yeast fitness is at most 0.5.

Take U13A U16A C24G C33G: the yeast fitness was at most 0.5.

As to G12C C27U G50A, the yeast fitness was at most 0.5.

As to G12C C61U C66U A70C, the yeast fitness was at most 0.5.

With G12U C30G, the yeast fitness was at most 0.5.

As to U13A G18C A36G G41C C55U, the yeast fitness was 0.55.

As for U13A C24A A45C, the yeast fitness was at most 0.5.

In the case of U13A A37U, the yeast fitness was determined as 0.63.

For U13A G18C A36G G41C G67A, the yeast fitness is at most 0.5.

As for G12C C30G A37G U47G, the yeast fitness is at most 0.5.

As for U13A A57U, the yeast fitness is 0.681.

As to U13A G17A U32A, the yeast fitness was at most 0.5.

Regarding U13A U59C C66A, the yeast fitness was at most 0.5.

Take G12C G18C G50C: the yeast fitness is at most 0.5.

Consider U13A C27G, for which the yeast fitness amounted to 0.621.

U13A C22A A42U: the yeast fitness stood at 0.582.

With G12C U16C U28A C60U, the yeast fitness was at most 0.5.

Regarding U13A G23C C49A U64G, the yeast fitness is at most 0.5.

As for U13A C22G C24A C46G C55U, the yeast fitness is 0.551.

On to G12C C31G C33G G48A, for which the yeast fitness is 0.642.

As to G12C U13G A15C A36U C55G, the yeast fitness was at most 0.5.

Turning to U13A C31U C46A, the yeast fitness was determined as 0.665.

On to G12C U28C U35A G38A C46G C62U, for which the yeast fitness is at most 0.5.

Take U13A A42U A57C C61U A65U: the yeast fitness is at most 0.5.

Turning to U13A C27U A70U, the yeast fitness amounted to 0.867.

For the variant G12C C31U C62G, the yeast fitness stood at 0.557.
